According to the array DNA melting data of Ke et al. (doi:10.1101/2024.01.08.574731):

Key:
[1] = melting temperature; fluorescence melt of hairpins on a sequencing array, two-state fit, raised by 9.35 °C to match UV melts; conditions: sodium 0.088 M
In short: (§1)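 Folding enthalpy and melting temperature were estimated with bootstrapped two-state fits and combined across four replicates by inverse-variance weighting, with fitted temperatures raised by 9.35 °C to match UV melts. The data were Cy3 fluorescence of library hairpins, with annealed Cy3 and quencher oligos, on a sequenced MiSeq flow cell in 50 mM Na-HEPES pH 8.0, 25 mM NaCl, imaged in 2.5 °C steps up to 60 °C and normalised to pre-quench Cy3 and control constructs.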

[2] = folding enthalpy; higher = less favourable; fluorescence melt of hairpins on a sequencing array, two-state fit; conditions: sodium 0.088 M
In short: as §1

Sequence | Tm [1] [°C] | folding enthalpy [2] [kcal/mol]
GGAGTCCGAAAGGAGTCC (((.(((....))).))) | 63.3 | -44.2
GATCTGGGTACAGATC ((((((....)))))) | 57.7 | -38.7
GTAGGGGGAAACCCCTAC (((((((....))))))) | 61.9 | -37.4
GCGAGCCGTCGC ((((....)))) | 52.7 | -20
GATCGGGCAACCGATC ((((((....)))))) | 65.4 | -34.4
GTTCTCGAAAGAGACAAC ((((((....)))..))) | 30.6 | -11.6
GATCAGACGCCTGATC ((((((....)))))) | 50 | -40.1
GGTGTAGGAAACTATACC (((.(((....))).))) | 42.4 | -32
GCAAGTTCGAAAGAATGC (((..(((....)))))) | 27.3 | -11.8
GCGAAGATTCGC ((((....)))) | 49 | -21.8
GGCGTTGGAAACAGTGCC (((..((....))..))) | 42.6 | -28.2
GTAGGACCGAAAGGTTAC (((..(((....)))))) | 28.5 | -12.7
GATCGAAAATTCGATC ((((((....)))))) | 50 | -33.9
GGCCGCCGAAAGGCTGCC (((.(((....))).))) | 65.5 | -30.7
GGACTCGAAAGAGCGTCC ((((((....)))..))) | 32 | -16
GAATTTGAAAAAATTC ((((((....)))))) | 38.8 | -26.6
GAGTTCGCGAAAGCGCTC (((..(((....)))))) | 25.9 | -6.78
GGTGTCGAAAGACAGACC ((((((....)))..))) | 44 | -15.1
GGTTCTCCGAAAGGAACC (((..(((....)))))) | 42.9 | -20.8
GCGTCAGCACGC ((((....)))) | 61.9 | -8.99
GCTTGAGGAAACTCAAGC (((((((....))))))) | 62.8 | -41.9
GGTACCGCGAAAGCGACC (((..(((....)))))) | 28.1 | -10.2
GACCACGGAAACGTAGTC (((.(((....))).))) | 37 | -22.6
GCGATTGGAAACAATTGC ((.((((....)))).)) | 49.7 | -35.4

Sequence | Tm [1] [°C] | folding enthalpy [2] [kcal/mol]
GTGGCCGAAAGGCATCAC ((((((....)))..))) | 39.5 | -11.8
GGTATACGAAAGTAGACC (((.(((....))).))) | 52.1 | -50.9
GGGATCGAAAGATCGCCC ((((((....)))..))) | 47.2 | -15.3
GGCCGACGAAAGTCAGCC (((.(((....))).))) | 59.4 | -35.5
GGGCCCGAAAGGGAACCC ((((((....)))..))) | 57.5 | -15.6
GCAGAGGAAACTCTGC ((((((....)))))) | 65.8 | -35.2
GATCCAACCGTGGATC ((((((....)))))) | 49.8 | -30.3
GATCCGGACGCGGATC ((((((....)))))) | 59.5 | -38
GGTAACGGAAACGTTGTC (..((((....))))..) | 31.6 | -16.8
GTCATTGGAAACAATGGC (.(((((....))))).) | 47.6 | -28.6
GCGGAGTGCCGC ((((....)))) | 57.1 | -13.7
GCATTGTCGAAAGACTGC (((..(((....)))))) | 37.2 | -22.8
GATCAACCCATTGATC ((((((....)))))) | 44.8 | -31.8
GATCTAGTCCTAGATC ((((((....)))))) | 47.4 | -31.9
GATCCTATTAAGGATC ((((((....)))))) | 52.2 | -44.9
GTGGGTGGAAACGCCCAC (((((.(....).))))) | 61.8 | -40.3
GAGCAACGAAAGTTACTC (((.(((....))).))) | 42.9 | -26.2
GCGATTGGTCGC ((((....)))) | 52.1 | -23.4
GCGAACGAAAGTTAGCGC ((((((....)))..))) | 55.8 | -31
GTTGGAGGAAACTCCGAC ((.((((....)))).)) | 52.8 | -40.7
GATCAATATGTTGATC ((((((....)))))) | 49 | -38.9
GCGCGCGAAAGCGGACGC ((((((....)))..))) | 64.9 | -16.5
GGGTAAGGAAACTCACCC ((((.((....)).)))) | 36.8 | -28.4
GTATTCGCGAAAGCGTAC (((..(((....)))))) | 23.4 | -8

Sequence | Tm [1] [°C] | folding enthalpy [2] [kcal/mol]
CCGGAGAAATCCGG (((((....))))) | 56.5 | -21.4
GATCGGAGGGCCGATC ((((((....)))))) | 55.1 | -37.3
CGCGTCGGAAACGAGGCG (((.(((....))).))) | 60.9 | -46.5
GCTTGGCGAAAGCTAAGC ((((.((....)).)))) | 64.7 | -30
GATCGATATTTCGATC ((((((....)))))) | 53.1 | -44.3
GATCCGCATCCGGATC ((((((....)))))) | 56.6 | -38
GCGGAGCGAAAGCTAGGC ((..(((....)))..)) | 41.9 | -9.5
GCCTCGGGAAACCGGGGC (((.(((....))).))) | 66.3 | -36.4
GCACAAGGAAACTTGTAC (.(((((....))))).) | 32.9 | -20.6
GAACTTGAAAAAGTTC ((((((....)))))) | 49.7 | -28.8
GCTAACCCGAAAGGGAGC (((..(((....)))))) | 41.1 | -15.6
GGTTTGGGAAACTGAACC ((((..(....)..)))) | 35.1 | -29.2
GCTTCCGAAAGGATTAGC ((((((....)))..))) | 38.3 | -23.2
GATCCAATTGTGGATC ((((((....)))))) | 49.6 | -32.7
CGGGCGGAAACGCTGCCG ((((((....)))..))) | 45.8 | -16.8
GCTGTCGGAAACGACAAC (.(((((....))))).) | 40.9 | -12.9
GGTATAACGAAAGTTACC (((..(((....)))))) | 37.8 | -13.7
GGAAACGGAAACGCTTCC ((((.((....)).)))) | 43.4 | -34.1
GACTGGGGAAACTCGGTC (((.(.(....).).))) | 38.5 | -21.3
GCTGGGCGAAAGCCTCGC ((..(((....)))..)) | 44.6 | -14.9
GCGTGTAGACGC ((((....)))) | 58.5 | -21.4
GATCGAACTATCGATC ((((((....)))))) | 50.3 | -43.8
GGCATGGGAAACCATGTC (.(((((....))))).) | 52.5 | -26.6
GCGCACCCGAAAGGGCGC (((..(((....)))))) | 67 | -20.5

Sequence | Tm [1] [°C] | folding enthalpy [2] [kcal/mol]
GAGCATGGAAACACGCTC ((((.((....)).)))) | 44 | -35.6
GCCCCGCGAAAGCGCAGC ((..(((....)))..)) | 40.3 | -7.42
GCGCTGCGAAAGCAAGGC ((..(((....)))..)) | 46.7 | -16
GGCCTCGAAAGAGGCGCC ((((((....)))..))) | 66.5 | -6.36
GGGGACGGAAACGTTCCC (((.(((....))).))) | 61.4 | -43.9
GCTATGCGAAAGCATGGC ((.((((....)))).)) | 65 | -32
GCGGGGCGAAAGCCGAGC ((..(((....)))..)) | 66.2 | -24.9
GGGATCGAAAGATTGCCC ((((((....)))..))) | 32.6 | -14.6
GAGCAGGGAAACCCGCTC ((((.((....)).)))) | 51.4 | -34.2
GATCCTGCCCAGGATC ((((((....)))))) | 57 | -49.4
GGGGATGGAAACACCCCC ((((.((....)).)))) | 49 | -26.4
GATCCAGCCTGGATC ((((((...)))))) | 52.2 | -34
GAGACGGAAACGTCTC ((((((....)))))) | 63.3 | -39.8
GAACGCGAAAGCGTTTC ((((((....))).))) | 57.7 | -10.7
GTCTGAGGAAACCCAGAC (((((.(....).))))) | 45.9 | -31.8
GATCTCGGTCGAGATC ((((((....)))))) | 56.2 | -41.5
GATCTATGTATAGATC ((((((....)))))) | 48.2 | -36.9
GTCATGCGAAAGCACGAC (((.(((....))).))) | 52.3 | -27.5
CGGGACGGAAACGTACCG (((.(((....))).))) | 62.4 | -42.1
GTGTTTCGAAAGAAGCAC (((.(((....))).))) | 51 | -38.1
GCGCTTGGAAACAAACGC (((.(((....))).))) | 48 | -34.1
